Experiments:
Homo sapiens [1] = organism: Homo sapiens; experiment: Antimigraine activity in migraine patient assessed as pain relief incidence at 5 mg after 2 hrs (reference value: 27.7%); assay type: functional
Homo sapiens [2] = organism: Homo sapiens; experiment: Antimigraine activity in migraine patient assessed as pain freedom incidence at 5 mg after 2 hrs (reference value: 9.6%); assay type: functional
Homo sapiens [3] = organism: Homo sapiens; experiment: Antimigraine activity in migraine patient assessed as induction pain relief at 5 mg after 2 hrs; assay type: functional
Homo sapiens [4] = organism: Homo sapiens; experiment: Antimigraine activity in migraine patient assessed as pain relief incidence at 10 mg after 2 hrs (reference value: 46.3%); assay type: functional
Homo sapiens [5] = organism: Homo sapiens; experiment: Antimigraine activity in migraine patient assessed as pain freedom incidence at 10 mg after 2 hrs (reference value: 14.3%); assay type: functional
Homo sapiens [6] = organism: Homo sapiens; experiment: Toxicity in migraine patient assessed as incidence of drug-related adverse events at 10 mg; assay type: organism-based; details: in vivo
Homo sapiens [7] = organism: Homo sapiens; experiment: Antimigraine activity in migraine patient assessed as induction pain relief at 10 mg after 2 hrs; assay type: functional
Homo sapiens [8] = organism: Homo sapiens; experiment: Antimigraine activity in migraine patient assessed as pain freedom incidence at 100 mg after 2 hrs (reference value: 15.3%); assay type: functional
Homo sapiens [9] = organism: Homo sapiens; experiment: Antimigraine activity in migraine patient assessed as pain relief incidence at 100 mg after 2 hrs (reference value: 51.2%); assay type: functional
[10] = biological target: Calcitonin gene-related peptide type 1 receptor (Homo sapiens, UniProt O60894+Q16602); experiment: Antagonist activity against human CGRP receptor
[11] = biological target: Calcitonin gene-related peptide type 1 receptor (Homo sapiens, UniProt Q16602)
Homo sapiens [12] = organism: Homo sapiens; experiment: Selectivity for human CGRP receptor over AMY1 receptor (unknown origin)
Homo sapiens [13] = organism: Homo sapiens; experiment: Selectivity for human CGRP receptor over AM1 receptor (unknown origin)
[14] = Binding affinity to rhesus monkey CGRP receptor; parameters: species or system Macaca mulatta
Homo sapiens [15] = organism: Homo sapiens; experiment: Antimigraine activity in migraine patient assessed as pain relief incidence at 10 mg after 2 hrs (reference value: 36.1%); assay type: functional
Homo sapiens [16] = organism: Homo sapiens; experiment: Antimigraine activity in migraine patient assessed as pain relief incidence at 200 mg after 2 hrs (reference value: 36.1%); assay type: functional
Homo sapiens [17] = organism: Homo sapiens; experiment: Antimigraine activity in migraine patient assessed as pain freedom incidence at 200 mg after 2 hrs (reference value: 9.8%); assay type: functional
Homo sapiens [18] = organism: Homo sapiens; experiment: Selectivity for human CGRP receptor over AM2 receptor (unknown origin)
Method in brief: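 Radioligand binding on membranes from HEK293 cells stably expressing human CLR/RAMP1 (CGRP receptor; [125I]hCGRP displaced) or human CLR/RAMP3 (AM2 receptor; [125I]hAM displaced). Ki values come from inhibition of radioligand binding. Selectivity is the ratio of AM2 Ki to CGRP Ki.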

Homo sapiens [19] = organism: Homo sapiens; experiment: Antimigraine activity in migraine patient assessed as pain freedom incidence at 10 mg after 2 hrs (reference value: 9.8%); assay type: functional
Homo sapiens [20] = organism: Homo sapiens; experiment: Inhibition of capsaicin-induced dermal vasodilation in human by laser Doppler imaging method; assay type: functional
Homo sapiens [21] = organism: Homo sapiens; experiment: Toxicity in healthy human; assay type: organism-based; details: in vivo
Homo sapiens [22] = organism: Homo sapiens; experiment: Antimigraine activity in migraine patient assessed as pain freedom incidence at 2.5 mg after 2 hrs (reference value: 2%); assay type: functional
[23] = Oral bioavailability in dog; assay type: ADME, organism-based, Canis lupus familiaris; details: in vivo
[24] = Cmax in healthy human at 2.5 mg; assay type: ADME, organism-based; parameters: dose 2.5 mg; details: in vivo
[25] = Oral bioavailability in rat; assay type: ADME, organism-based; details: in vivo
[26] = Plasma clearance in healthy human; assay type: ADME
Homo sapiens [27] = organism: Homo sapiens; experiment: Antimigraine activity in migraine patient assessed as pain relief incidence at 2.5 mg after 2 hrs (reference value: 27%); assay type: functional

Chain of Calcitonin gene-related peptide type 1 receptor (Homo sapiens, UniProt O60894+Q16602) (Q16602 whole entry, one chain of several): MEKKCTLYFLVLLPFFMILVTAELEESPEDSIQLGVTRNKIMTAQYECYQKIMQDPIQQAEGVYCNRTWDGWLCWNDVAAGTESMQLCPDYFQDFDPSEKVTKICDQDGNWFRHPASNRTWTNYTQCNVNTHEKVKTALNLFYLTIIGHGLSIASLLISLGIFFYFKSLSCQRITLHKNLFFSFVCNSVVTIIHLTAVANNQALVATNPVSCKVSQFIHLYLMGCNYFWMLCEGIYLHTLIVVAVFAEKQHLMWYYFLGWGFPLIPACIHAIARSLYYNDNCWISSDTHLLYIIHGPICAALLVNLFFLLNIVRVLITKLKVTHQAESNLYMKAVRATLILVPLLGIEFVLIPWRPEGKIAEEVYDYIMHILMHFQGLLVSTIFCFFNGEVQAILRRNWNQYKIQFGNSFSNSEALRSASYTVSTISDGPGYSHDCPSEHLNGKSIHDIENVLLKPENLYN
Chain of Calcitonin gene-related peptide type 1 receptor (Homo sapiens, UniProt Q16602) (Q16602 whole entry): as the sequence (Q16602 whole entry, one chain of several) above

Work on `CN(C)CCc1c[nH]c2ccc(C[C@H]3COC(=O)N3)cc12` [ZOLMITRIPTAN] yielded an Activity (Homo sapiens [1]) of 56.4%, an Activity (Homo sapiens [2]) of 31.3% and an Activity (Homo sapiens [3]) of 56.4%.

Work on `CN(C)CCc1c[nH]c2ccc(Cn3cncn3)cc12` [RIZATRIPTAN] yielded an Activity (Homo sapiens [4]) of 69.5%, an Activity (Homo sapiens [5]) of 33.4% and an Activity (Homo sapiens [6]) of 46.3%. For the same compound, the Activity (Homo sapiens [7]) was 69.5%.

Work on `CNS(=O)(=O)Cc1ccc2[nH]cc(CCN(C)C)c2c1` yielded an Activity (Homo sapiens [8]) of 35% and an Activity (Homo sapiens [9]) of 72%.

For `NCCCC[C@H](NC(=O)[C@@H](Cc1cc(Br)c(O)c(Br)c1)NC(=O)CCCc1ccccc1)C(=O)NCCc1ccccc1`, the IC50 [10] was 17000 nM.

In the case of `O=C(CN1C(=O)C2(CCCC2)NC[C@H]1c1cc(F)cc(F)c1)Nc1ccc2c(c1)C[C@@]1(C2)C(=O)Nc2ncccc21` [MK3207], the T1/2 [11] is reported as 59 min, the Selectivity ratio (Homo sapiens [12]) is reported as 30 and the Selectivity ratio (Homo sapiens [13]) is reported as > 600000. It also gave a Ki [14] of 0.024 nM, an Activity (Homo sapiens [15]) of 57.1% and an Activity (Homo sapiens [16]) of 69%. The Activity (Homo sapiens [17]) was 36.2%, the Selectivity ratio (Homo sapiens [18]) was 6500 and the Activity (Homo sapiens [19]) was 25.4%. For the same compound, the EC90 (Homo sapiens [20]) was 14 nM.

In the case of `NCCCC[C@H](NC(=O)[C@@H](Cc1cc(Br)c(O)c(Br)c1)NC(=O)N1CCC(N2Cc3ccccc3NC2=O)CC1)C(=O)N1CCN(c2ccncc2)CC1` [OLCEGEPANT], the NOAEL (Homo sapiens [21]) is reported as 2.5 mg, the Activity (Homo sapiens [22]) is reported as 44% and the bioavailability [23] is reported as < 1%. For the same compound, the Cmax [24] was 240 nM, the bioavailability [25] was < 1% and the clearance [26] was 200 mL/min. The Activity (Homo sapiens [27]) was 66%.
